Screening data as filed in PubChem.
hERG protect: shields human hERG channel from block by proarrhythmic agents | 310,000 tested, 0.51% active | activation (rescue from dofetilide block), less the hit threshold, % at 10 µM | Q12809 | CHO-hERG, FluxOR thallium flux, dofetilide IC70 present | AID 1511;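 active = activation above the mean of controls blocked by dofetilide plus 5 SD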;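 also: thallium influx through hERG after potassium depolarization seen as dye fluorescence rise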
KCNQ1 pot: potentiates or activates the human KCNQ1 potassium channel | P51787 | CHO-K1 KCNQ1, thallium flux FluxOR fluorescence; stronger effect = higher value | B-score at 10 µM | 310,000 tested, 0.35% active;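 active = fluorescence ratio B-score, a plate-corrected score, at least three library SD, with initial intensity B-score within 5 SD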
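Assay system: CHO-K1 cells stably expressing KCNQ1; Medium: assay buffer with matched DMSO; Also added: K+/Tl+ depolarizing stimulus; Dosing: single dose; Timing: dye 90 min, compound 20 min, room temperature; Measured by: kinetic FluxOR thallium fluorescence, 10-s 1-Hz baseline, 110-s post-stimulus read; Read-out: peak-minus-minimum fluorescence over initial fluorescence, negative-control normalized, B-scored.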
KCNK3 block: human KCNK3 channel inhibition, primary screen. O14649. CHO-KCNK3 thallium flux, FluxOR fluorescence; stronger effect = lower value. B-score at 10 µM. 340,000 tested, 0.84% active. AID 602410;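 active = B-score under library mean minus 4 SD, starting fluorescence ratio at most library mean plus 5 SD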;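 also: more negative B-score means stronger inhibition of thallium flux through KCNK3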
KCNQ1 block: human KCNQ1 channel inhibition; 310,000 tested, 1.3% active; AID 2642; CHO-K1 KCNQ1, FluxOR thallium flux fluorescence; stronger effect = higher value; P51787; B-score at 10 µM;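 active = compounds whose thallium flux B-score, printed positive for inhibition, exceeds three library SD while starting fluorescence stays within three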;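 also: channel opened by potassium depolarization with thallium stimulus after 20 min compound exposure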
KCNK9 inh: human KCNK9 channel inhibition; Q9NPC2; HEK293 KCNK9, FluxOR thallium flux fluorescence; stronger effect = lower value; B-score at 10 µM; 310,000 tested, 1.2% active;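 active = ratio B-score over 3 SD below the library mean, with starting fluorescence within 5 SD of its mean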;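 also: negative B-score means less thallium flux so channel inhibition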
Cl transport mod: KCC2 (human) Cl- transport modulation. KCC2 cells, thallium flux FluoZin-2 fluorescence. AID 1456. Q9H2X9. 190,000 tested, 2.2% active. B-score of Tl+ flux slope (higher = more flux/activation; lower = inhibition) at 10 µM;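 active = thallium flux slope and its plate-corrected score both differing from the plate sample mean at a set confidence after two filtering rounds, in either direction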;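 also: slope of fluorescence scaled to starting intensity during 10 to 20 s after thallium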
KCNQ1 block val: human KCNQ1 channel inhibition, validation assay | shares compounds with KCNQ1 block | KCNQ1 cell line, FluxOR thallium flux fluorescence | inhibition, % at 10 µM | 1,600 tested, 93% active | AID 588353;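 active = primary screen active, with duplicate mean exceeding buffer control mean plus 3 SD of buffer wells, cut at about 28% in these data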
CHO Tl flux: KCNQ1 inhibitor counter-screen hit in parental CHO cells; shares compounds with KCNQ1 block; parental CHO-K1, FluxOR thallium flux fluorescence ratio; stronger effect = lower value; zero means no signal rise above baseline; fluorescence ratio (Tl flux) at 10 µM; 1,600 tested, 21% active; AID 588366;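 active = mean of duplicate thallium-flux fluorescence ratios in parental host cells more than 5 SD below the buffer control mean, cut at about 0.38 in these data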;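 also: ratio is peak minus minimum fluorescence divided by baseline fluorescence; actives read low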
KCNQ1 ephys val: human KCNQ1 inhibition validated by electrophysiology. shares compounds with KCNQ1 block. KCNQ1-CHO cells, automated patch clamp current. calls only at 10 µM. 490 tested, 20% active. AID 624120;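 active = KCNQ1 current drop exceeding 3 SD of negative control wells, seen in both duplicate runs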;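 also: steady state current during a 2 s step from -80 to +40 mV; negative values mean current inhibition and positive values mean potentiation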
KCNQ2 spec: selectivity of KCNQ1 inhibitors: inhibition of rat KCNQ2 channel; shares compounds with KCNQ1 block; 1,600 tested, 71% active; inhibition, % at 10 µM; KCNQ2 cells, FluxOR thallium flux fluorescence; AID 651746;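 active = mean percent inhibition of the KCNQ2 thallium signal more than 5 SD above the buffer-only control wells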;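 also: KCNQ2 expressed in CHO cells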
Target sequence (O88943 whole entry, looked up): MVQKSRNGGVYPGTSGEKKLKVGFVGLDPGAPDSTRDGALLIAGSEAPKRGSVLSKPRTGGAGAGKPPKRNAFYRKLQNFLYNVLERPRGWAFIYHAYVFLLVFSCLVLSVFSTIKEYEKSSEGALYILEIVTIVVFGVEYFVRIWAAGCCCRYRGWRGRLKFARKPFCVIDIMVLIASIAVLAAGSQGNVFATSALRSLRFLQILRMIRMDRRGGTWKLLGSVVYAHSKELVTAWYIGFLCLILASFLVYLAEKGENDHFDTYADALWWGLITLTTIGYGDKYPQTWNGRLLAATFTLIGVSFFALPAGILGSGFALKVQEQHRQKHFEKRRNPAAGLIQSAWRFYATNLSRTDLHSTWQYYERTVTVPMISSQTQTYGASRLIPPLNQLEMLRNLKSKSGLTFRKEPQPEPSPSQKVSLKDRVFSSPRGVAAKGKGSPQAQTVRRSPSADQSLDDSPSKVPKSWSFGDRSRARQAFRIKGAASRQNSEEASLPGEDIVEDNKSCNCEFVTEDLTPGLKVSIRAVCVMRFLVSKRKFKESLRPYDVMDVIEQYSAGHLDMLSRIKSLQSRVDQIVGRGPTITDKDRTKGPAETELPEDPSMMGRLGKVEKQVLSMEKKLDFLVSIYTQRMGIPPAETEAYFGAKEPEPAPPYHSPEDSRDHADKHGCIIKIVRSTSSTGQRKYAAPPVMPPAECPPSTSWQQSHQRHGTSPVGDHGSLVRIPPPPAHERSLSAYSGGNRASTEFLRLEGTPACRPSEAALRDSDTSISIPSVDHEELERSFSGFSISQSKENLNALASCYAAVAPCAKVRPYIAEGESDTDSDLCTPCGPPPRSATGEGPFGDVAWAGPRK
KCNQ1 KCNE1 spec: selectivity of KCNQ1 inhibitors: inhibition of human KCNQ1/KCNE1 channel. 1,600 tested, 77% active. inhibition, % at 10 µM. shares compounds with KCNQ1 block. KCNQ1/KCNE1 cells, FluxOR thallium flux fluorescence. AID 652147;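 active = mean percent inhibition of duplicate wells above the buffer-only control mean plus 3 SD of those controls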
KCNK9 block conf: confirmation of human KCNK9 potassium channel inhibitors; inhibition, % at 10 µM; HEK293 KCNK9 cells, FluxOR thallium flux fluorescence; shares compounds with KCNK9 inh; 4,900 tested, 43% active;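 active = thallium signal inhibited by more than 5 SD of the compound-free buffer control wells, on both duplicate plates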
Kir21 sel: mouse Kir2.1 off-target activity of KCNK9 modulators | shares compounds with KCNK9 inh | Kir2.1 cells, FluxOR thallium flux fluorescence | inhibition, % at 10 µM | 4,900 tested, 4% active;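 active = thallium signal drop more than 5 SD beyond the mean of the no-compound control wells, seen in both duplicate plates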;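 also: signal is fluorescence rise after thallium addition divided by baseline fluorescence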
HEK293 Tl ctr: second check of KCNK9 modulator effects in non-induced HEK293 cells; inhibition, % at 10 µM; AID 492997; 4,900 tested, 40% active; shares compounds with KCNK9 inh; FluxOR thallium flux;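 active = thallium signal drop beyond 5 SD of the untreated control mean, on both duplicate plates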
KCNK3 confirm: confirmation of human KCNK3 two-pore domain potassium channel inhibitors | shares compounds with KCNK3 block | ratio percent of control, % at 10 µM | 2,400 tested, 99% active | CHO-KCNK3 thallium flux, FluxOR fluorescence; 0% buffer, 100% carvedilol maximal block;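 active = ratio percent of control, averaged over triplicates, above buffer control mean plus 5 SD, cut at about 64% in these data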;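 also: ratio is the fluorescence rise from min to max over baseline after thallium stimulus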
KCNK3 noninduced: KCNK3 inhibitor counter-screen hit in non-induced cells; shares compounds with KCNK3 block; 2,400 tested, 40% active; non-induced KCNK3 parental cells, FluxOR thallium flux; stronger effect = lower value; thallium flux ratio (lower = more inhibition) at 10 µM; AID 651747;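 active = thallium flux ratio, averaged over three wells, more than 5 SD below the buffer control mean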;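 also: host cells are CHO cells without KCNK3 induction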
Large screens that a line does not name were inactive (follow-up assays come after a bar, where shown). The list is not random: actives were taken first. Their share in the collection is about 4.1%.

O=C(CC1C(=O)NCCN1Cc1ccc(-c2ccccc2)cc1)NCCCn1cccn1 (stereo not drawn)	none
CCN(CC)S(=O)(=O)c1ccc2oc(SCc3ccc(F)cc3)nc2c1	KCNK3 block -11, KCNQ1 block 9, KCNK9 inh -8.7 | KCNQ1 block val 82 | CHO Tl flux inactive | KCNQ2 spec 80% | KCNQ1 KCNE1 spec 102% | KCNK9 block conf 36% | Kir21 sel inactive | HEK293 Tl ctr 41% | KCNK3 confirm 100 | KCNK3 noninduced inactive
Cc1ccc2ccc(C(Nc3ccccn3)c3ccccc3)c(O)c2n1 (stereo not drawn)	none | KCNK9 block conf inactive | Kir21 sel inactive | HEK293 Tl ctr inactive
Cc1ccc(Cn2c(SCC(=O)N3CC(=O)Nc4ccccc43)nc3ccccc3c2=O)cc1	none | KCNK9 block conf inactive | Kir21 sel inactive | HEK293 Tl ctr inactive
NC(=O)c1ccsc1NC(=O)COC(=O)Cc1cccc2ccccc12	KCNK3 block -8.9, KCNQ1 block 9 | KCNQ1 block val 110 | CHO Tl flux 0.31 | KCNQ2 spec 104% | KCNQ1 KCNE1 spec active | KCNK3 confirm 116 | KCNK3 noninduced inactive
Cc1cccc(-n2c(SCC(=O)NCc3ccco3)nc3ccccc3c2=O)c1	none
Cc1ccsc1C(=O)C1CCCN(Cc2cccn2-c2ccc(Cl)cn2)C1 (stereo not drawn)	KCNK3 block -9.1, KCNQ1 block 9 (no result: Cl transport mod) | KCNQ1 block val 92 | CHO Tl flux inactive | KCNQ1 ephys val active | KCNQ2 spec 72% | KCNQ1 KCNE1 spec 58% | KCNK3 confirm 127 | KCNK3 noninduced 0.14
CCOC(=O)c1c(C)n(-c2ccc(C)cc2)c2ccc(O)c(CN(C)C)c12	KCNK3 block -9.8, KCNQ1 block 6 | KCNQ1 block val 38 | CHO Tl flux inactive | KCNQ2 spec inactive | KCNQ1 KCNE1 spec inactive | KCNK3 confirm 117 | KCNK3 noninduced 0.15
Cc1ccccc1N1CCN(C2CCCN(C(=O)c3csc(C(C)C)n3)C2)CC1 (stereo not drawn)	none (no result: Cl transport mod) | KCNK9 block conf inactive | Kir21 sel inactive | HEK293 Tl ctr inactive
CCOc1ccc(OCC)c(NC(=O)Nc2ccc3c(c2)N(C)C(=O)CS3)c1	KCNK3 block -16, KCNQ1 block 14 | KCNQ1 block val 82 | CHO Tl flux inactive | KCNQ2 spec 90% | KCNQ1 KCNE1 spec 152% | KCNK3 confirm 119 | KCNK3 noninduced inactive
COCCNC(=S)N/N=C/c1ccc(OCc2ccc(C(=O)OC)cc2)c(OC)c1	none (no result: KCNK3 block)
Cc1ccc(NC(=O)Nn2cnnc2)cc1	none (no result: Cl transport mod)
